Measured values published in ChEMBL document CHEMBL1811795, “Photolabile ubiquinone analogues for identification and characterization of quinone binding sites in proteins” (Bioorg Med Chem, 2010).
Calls of active or inactive are those of the source. The calls are words filed in the database; no cut-off is given here.

Key:
Bacillus subtilis [1] = assay: Inhibition of Bacillus subtilis Succinate-ubiquinone oxidoreductase using Q0 as substrate
Method in brief: (§1)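 Succinate:quinone reductase of purified B. subtilis Complex II, read as DCPIP reduction at 600 nm. Conditions: 20 mM succinate, 50 mM potassium phosphate pH 7.4, 1 mM KCN, 0.1 mM EDTA, room temperature, quinone starting the reaction. HQNO added at 10 µM final; percent inhibition recorded.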

Rhodobacter capsulatus [2] = assay: Activity of Rhodobacter capsulatus NADH-ubiquinone oxidoreductase
Method in brief: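 R. capsulatus membranes (aerobic, dark, 32 °C growth) assayed for NADH:quinone reductase at 25 °C: 50 mM Tris–Cl pH 8, 10 mM KCl, 5 mM MgCl2, 0.2 µg/mL gramicidin A, 150 µM NADH. Quinone varied 0.2–3 Km; Michaelis–Menten fit of initial rates gives apparent Km and Vmax. NADH oxidation read at 340 nm.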

Bacillus subtilis [3] = assay: Inhibition of photo labeled detergent solubilized succinate:ubiquinone oxidoreductase activity in Bacillus subtilis measured in dark
Method in brief: (§2)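 Purified Complex II (5 µM, detergent) with 10–75 µM azidoquinone in 50 mM potassium phosphate, 1 mM EDTA, pH 7.4, illuminated on ice with mid-wavelength UV at 7 cm; timed aliquots held dark on ice. SQR activity then measured within 1 h by DCPIP reduction with Q1 as acceptor.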

Bacillus subtilis [4] = assay: Activity of Bacillus subtilis Succinate-ubiquinone oxidoreductase
Method in brief: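 Purified detergent-solubilized B. subtilis Complex II ([…]): succinate-driven DCPIP reduction followed at 600 nm, 20 mM succinate, quinone (50 mM as printed) as primary acceptor, 50 mM potassium phosphate pH 7.4 with 1 mM KCN and 0.1 mM EDTA, room temperature, started by quinone; Vmax reported.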

Escherichia coli [5] = assay: Activity of Escherichia coli WrbA
Method in brief: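 Purified E. coli WrbA in 20 mM potassium phosphate pH 7.2, room temperature, with 100 µM FMN, 200 µM NADH and 200 µM quinone; NADH oxidation followed at 340 nm; Vmax reported.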

Rhodobacter capsulatus [6] = assay: Inhibition of Rhodobacter capsulatus NADH-ubiquinone oxidoreductase using AzQ0 as substrate
Rhodobacter capsulatus [7] = assay: Inhibition of Rhodobacter capsulatus NADH-ubiquinone oxidoreductase using Q1 as substrate
Rhodobacter capsulatus [8] = assay: Inhibition of Rhodobacter capsulatus NADH-ubiquinone oxidoreductase using Q0 as substrate
Rhodobacter capsulatus [9] = assay: Inhibition of Rhodobacter capsulatus NADH-ubiquinone oxidoreductase using DMB as substrate
Rhodobacter capsulatus [10] = assay: Inhibition of Rhodobacter capsulatus NADH-ubiquinone oxidoreductase using DAzB as substrate
Rhodobacter capsulatus [11] = assay: Inhibition of Rhodobacter capsulatus NADH-ubiquinone oxidoreductase using AzQ1 as substrate
Rhodobacter capsulatus [12] = assay: Inhibition of NADH:Q1 reductase activity of Rhodobacter capsulatus NADH-ubiquinone oxidoreductase at 20 uM after 5 mins of UV-illumination
Method in brief: (§3)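 R. capsulatus membranes, 1 mg/mL protein in Bis–Tris propane buffer pH 6.8, preincubated 5 min in the dark with about 20 µM azidoquinone. Then illuminated with mid-wavelength UV at 7 cm, 4 °C, in a quartz cuvette. Where stated, 5 µM NADH was added (with KCN) before illumination. NADH:Q1 reductase assayed straight after: 340 nm, 25 °C, Tris–Cl pH 8.0, 5 mM KCN, 100 µM Q1, 150 µM NADH, gramicidin.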

Rhodobacter capsulatus [13] = assay: Inhibition of NADH:Q1 reductase activity of Rhodobacter capsulatus NADH-ubiquinone oxidoreductase at 20 uM after 5 mins of UV-illumination in presence of 5 uM NADH; method in brief: as §3
Rhodobacter capsulatus [14] = assay: Inhibition of NADH:ferricyanide reductase activity of Rhodobacter capsulatus NADH-ubiquinone oxidoreductase at 20 uM after 20 mins of UV-illumination
Rhodobacter capsulatus [15] = assay: Inhibition of NADH:Q1 reductase activity of Rhodobacter capsulatus NADH-ubiquinone oxidoreductase at 20 uM; conditions: TDE = time-dependent effect
Method in brief: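 Membranes in Buffer A (50 mM Bis–Tris propane pH 6.8, 20 mM KCl, 10 mM MgCl2) at 1 mg/mL protein, preincubated 5 min dark with ~20 µM azidoquinone, UV-illuminated up to 10 min at 7 cm, 4 °C. NADH:Q1 reductase then read at 340 nm, 25 °C, pH 8.0 Tris–Cl with 5 mM KCN, 100 µM Q1, 150 µM NADH.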

Rhodobacter capsulatus [16] = assay: Activity of Rhodobacter capsulatus NADH-ubiquinone oxidoreductase at 50 uM UV-illuminated compound
Method in brief: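 R. capsulatus membranes incubated with 50 µM previously UV-illuminated azidoquinone, then NADH:O2 reductase (NADH oxidase) activity measured. Runs without additions and with the unmodified quinone were done in parallel.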

Bacillus subtilis [17] = assay: Inhibition of Bacillus subtilis Succinate-ubiquinone oxidoreductase using Q1 as substrate
Method in brief: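 Purified B. subtilis Complex II (from a strain overproducing it, solubilised in dodecylmaltoside), 5 µM, in 50 mM potassium phosphate, 1 mM EDTA, pH 7.4. Illuminated on ice with mid-wavelength UV at 7 cm, with 10–75 µM azidoquinone. Samples held dark on ice, then assayed within 1 h: succinate:Q1 reductase, read as DCPIP reduction at 600 nm, room temperature.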

[18] = Photo stability of the compound assessed as decomposition at 500 uM after 10 mins of UV-illumination; type: physicochemical
Rhodobacter capsulatus [19] = assay: Activity of Rhodobacter capsulatus NADH-ubiquinone oxidoreductase at 50 uM post UV-illuminated compound
Bacillus subtilis [20] = assay: Inhibition of Bacillus subtilis Succinate-ubiquinone oxidoreductase using AzQ0 as substrate; method in brief: as §1
Escherichia coli [21] = assay: Inhibition of photo labeled Escherichia coli WrbA activity at 50 uM; conditions: TDE = time-dependent effect
Method in brief: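 WrbA (10 µM) with 50 µM azidoquinone in 20 mM potassium phosphate pH 7.2, on ice, under mid-wavelength UV light at 7 cm; aliquots taken over time and kept dark on ice. Activity then read within 1 h as NADH oxidation at 340 nm with 100 µM FMN, 200 µM NADH and 200 µM quinone.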

Bacillus subtilis [22] = assay: Inhibition of photo labeled detergent solubilized succinate:ubiquinone oxidoreductase activity of respiratory chain in Bacillus subtilis after 5 mins of UV-illumination; method in brief: as §2

SMILES	Km (Rhodobacter capsulatus [2])	Vmax (Rhodobacter capsulatus [2])	inhibition (Bacillus subtilis [3])	Vmax (microM/min/mg) (Bacillus subtilis [4])	Vmax (microM/min/mg) (Escherichia coli [5])	other results
COC1=C(OC)C(=O)C(C)=CC1=O	75 µM	0.37 µmol/min/mg	inactive	2.19	684	Imax (Bacillus subtilis [1]): 88%
C/C=C(\C)[C@H](O)[C@H](C)/C=C(C)/C=C/C/C(C)=C/Cc1nc(OC)c(OC)c(O)c1C	–	–	–	–	–	Imax (Rhodobacter capsulatus [6]): 68%; Imax (Rhodobacter capsulatus [7]): 73%; Imax (Rhodobacter capsulatus [8]): 68%; Imax (Rhodobacter capsulatus [9]): 75%; Imax (Rhodobacter capsulatus [10]): 71%; Imax (Rhodobacter capsulatus [11]): 79%
CC1=CC(=O)C=C(C)C1=O	100 µM	0.35 µmol/min/mg	inactive	3.99	546	–
C=C(C)[C@H]1Cc2c(ccc3c2O[C@@H]2COc4cc(OC)c(OC)cc4[C@@H]2C3=O)O1	–	–	–	–	–	Imax (Rhodobacter capsulatus [6]): 53%; Imax (Rhodobacter capsulatus [7]): 68%; Imax (Rhodobacter capsulatus [8]): 48%; Imax (Rhodobacter capsulatus [9]): 63%; Imax (Rhodobacter capsulatus [10]): 53%; Imax (Rhodobacter capsulatus [11]): 79%
[N-]=[N+]=NC1=CC(=O)C=CC1=O	–	–	–	–	–	inhibition (Rhodobacter capsulatus [12]): Active; inhibition (Rhodobacter capsulatus [13]): Active
COC1=C(OC)C(=O)C(CCCCCN=[N+]=[N-])=C(C)C1=O	21 µM	0.35 µmol/min/mg	inactive	2.57	–	inhibition (Rhodobacter capsulatus [14]): inactive; inhibition (Rhodobacter capsulatus [15]): tde; inhibition (Rhodobacter capsulatus [16]): 20%
COC1=C(OC)C(=O)C(CC=C(C)C)=C(C)C1=O	23 µM	0.67 µmol/min/mg	inactive	2.52	< 10	Imax (Bacillus subtilis [17]): 90%
CC1=CC(=O)C(N=[N+]=[N-])=C(C)C1=O	86 µM	0.59 µmol/min/mg	inactive	4.72	464	Stability [18]: Unstable; inhibition (Rhodobacter capsulatus [19]): inactive
COC1=C(OC)C(=O)C(N=[N+]=[N-])=C(C)C1=O	52 µM	0.58 µmol/min/mg	inactive	3.72	724	Stability [18]: Stable; Imax (Bacillus subtilis [20]): 89%; inhibition (Rhodobacter capsulatus [16]): 20%; inhibition (Escherichia coli [21]): tde; inhibition (Bacillus subtilis [22]): Active
